Test results reported in ChEMBL document CHEMBL1142646, “Tetrahydroisoquinoline 1-carboxamides as growth hormone secretagogues” (Bioorg Med Chem Lett, 2005).

Tests used:
[1] = molecular target: T1, Growth hormone secretagogue receptor type 1 (Homo sapiens, UniProt Q92847); test: In vitro effective concentration against human growth hormone secretagogues; assay type: functional
Summary of the method: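 Cell-based FLIPR functional assay in H4 glioma cells in which expression of the endogenous human GHS receptor is enhanced by RAGE-activation. Agonism is read as intracellular calcium mobilization with a calcium-sensitive fluorescent probe, and EC50 is derived from the response.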

[2] = molecular target: T1, Growth hormone secretagogue receptor type 1; test: In vitro effective concentration against human growth hormone secretagogues
Rattus norvegicus [3] = test: Percent of plasma growth hormone increase at an IV dose of 5.23 lmol/kg; assay type: functional
Summary of the method: (§1)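 Anesthetized rats (treatment stabilizes baseline plasma GH near 60 ng/mL) were given drug or vehicle (10% ethanol, 0.09% saline V/V) IV at 10 mL/kg, five rats per group. Blood was drawn from the abdominal aorta 15 min later for plasma GH. The result is expressed as % increase over the vehicle group, or as rats exceeding a 100% increase.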

Rattus norvegicus [4] = organism: Rattus norvegicus; test: Number of rats with greater than 100% GH increase over the controlgroup, there are five rats in both control and compound treated groups.; assay type: functional; summary of the method: as §1
[5] = molecular target: T1, Growth hormone secretagogue receptor type 1; test: In vivo effective concentration against human growth hormone secretagogues; assay type: functional, organism-based, Rattus norvegicus
Rattus norvegicus [6] = organism: Rattus norvegicus; test: Number of rats with greater than 100% growth hormone increase over the control group, there are five rats in both control and compound treated groups; assay type: functional; summary of the method: as §1
[7] = molecular target: T1, Growth hormone secretagogue receptor type 1; test: Maximum intrinsic activity against human growth hormone secretagogues at a concentration of 10 uM; assay type: functional

T1 sequence (Q92847 whole entry): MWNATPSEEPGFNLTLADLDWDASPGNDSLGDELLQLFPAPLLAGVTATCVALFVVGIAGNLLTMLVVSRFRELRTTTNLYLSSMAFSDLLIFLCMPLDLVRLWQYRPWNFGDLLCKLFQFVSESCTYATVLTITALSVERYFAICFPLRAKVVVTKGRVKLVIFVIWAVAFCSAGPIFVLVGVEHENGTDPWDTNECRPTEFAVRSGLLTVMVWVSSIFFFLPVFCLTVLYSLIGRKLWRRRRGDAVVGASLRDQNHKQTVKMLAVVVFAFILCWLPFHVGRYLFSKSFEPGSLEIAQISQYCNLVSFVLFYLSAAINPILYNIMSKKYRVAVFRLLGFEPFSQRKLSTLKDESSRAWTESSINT

Structure (SMILES)	EC50 [1] [nM]	further results
CC(C)N(CCNC(=O)C1c2ccc(Oc3cccc(C(F)(F)F)c3)cc2CCN1C(=O)OC(C)(C)C)C(C)C (configuration not stated)	1.5	
CC(C)NCCNC(=O)C1c2ccc(OCc3ccccc3)cc2CCN1C(=O)OC(C)(C)C (configuration not stated)	219	
CC(C)N(CCNC(=O)C1c2ccc(OCc3ccccc3)cc2CCN1C(=O)Cc1ccccc1F)C(C)C (configuration not stated)	43	
CSc1ccc(Oc2ccc3c(c2)CCN(C(=O)OC(C)(C)C)C3C(=O)NCCN(C(C)C)C(C)C)cc1 (configuration not stated)	2.4	
CC(=O)NC(C(=O)N1CCc2cc(OCc3ccccc3)ccc2C1C(=O)NCCN(C(C)C)C(C)C)c1ccccc1 (configuration not stated)	19.7	
CC(C)N(CCNC(=O)C1c2ccc(Oc3ccc(C(F)(F)F)cc3)cc2CCN1C(=O)OC(C)(C)C)C(C)C (configuration not stated)	2.3	
COc1ccc(Oc2ccc3c(c2)CCN(C(=O)OC(C)(C)C)C3C(=O)NCCN(C(C)C)C(C)C)cc1 (configuration not stated)	0.49	EC50 [2]: 0.49 nM; Increase (Rattus norvegicus [3]): 172%; Responder (Rattus norvegicus [4]): 4 rats
CC(C)N(CCNC(=O)C1c2ccc(Oc3ccc(Cl)cc3)cc2CCN1C(=O)OC(C)(C)C)C(C)C (configuration not stated)	0.73	
CC(C)N(CCNC(=O)C1c2ccc(OCc3ccccc3)cc2CCN1S(=O)(=O)Cc1ccccc1)C(C)C (configuration not stated)	7.3	
CC(=O)c1ccccc1C(=O)N1CCc2cc(OCc3ccccc3)ccc2C1C(=O)NCCN(C(C)C)C(C)C (configuration not stated)	7.3	
COc1cccc(CC(=O)N2CCc3cc(OCc4ccccc4)ccc3C2C(=O)NCCN(C(C)C)C(C)C)c1 (configuration not stated)	6.4	
CC(C)N(CCNC(=O)C1c2ccc(OCc3ccccc3)cc2CCN1C(=O)Oc1ccccc1)C(C)C (configuration not stated)		Activity [7]: < 5%
CC(=O)C(C(=O)N1CCc2cc(OCc3ccccc3)ccc2C1C(=O)NCCN(C(C)C)C(C)C)c1ccccc1 (configuration not stated)	9.2	
CC(C)N(CCNC(=O)C1c2ccc(OCc3ccccc3)cc2CCN1C(=O)C(C)(C)C)C(C)C (configuration not stated)		Activity [7]: 50%
COc1ccccc1CC(=O)N1CCc2cc(OCc3ccccc3)ccc2C1C(=O)NCCN(C(C)C)C(C)C (configuration not stated)	2.1	
CCN(CC)CCNC(=O)C1c2ccc(OCc3ccccc3)cc2CCN1C(=O)OC(C)(C)C (configuration not stated)	19.6	
CC(C)N(CCNC(=O)C1c2ccc(Oc3cccc([N+](=O)[O-])c3)cc2CCN1C(=O)OC(C)(C)C)C(C)C (configuration not stated)	0.66	
CC(C)N(CCNC(=O)C1c2ccc(Oc3ccc(C=O)cc3)cc2CCN1C(=O)OC(C)(C)C)C(C)C (configuration not stated)	1.4	

Structure (SMILES)	EC50 [1] [nM]	further results
CC(C)N(CCNC(=O)C1c2ccc(OCc3ccccc3)cc2CCN1S(=O)(=O)c1ccccc1)C(C)C (configuration not stated)	21	
CC(C)N(CCNC(=O)C1c2ccc(OCc3ccccc3)cc2CCN1C(=O)C(CO)c1ccccc1)C(C)C (configuration not stated)	5.6	
CC(C)N(CCNC(=O)C1c2ccc(OCc3ccccc3)cc2CCN1C(=O)Nc1ccccc1)C(C)C (configuration not stated)		Activity [7]: 43%
CC(C)N(CCNC(=O)C1c2ccc(OCc3ccccc3)cc2CCN1C(=O)OCc1ccccc1)C(C)C (configuration not stated)	27	
COc1ccc(CC(=O)N2CCc3cc(OCc4ccccc4)ccc3C2C(=O)NCCN(C(C)C)C(C)C)cc1 (configuration not stated)	45	
COc1cccc(Oc2ccc3c(c2)CCN(C(=O)OC(C)(C)C)C3C(=O)NCCN(C(C)C)C(C)C)c1 (configuration not stated)	0.46	
CN(C)CCNC(=O)C1c2ccc(OCc3ccccc3)cc2CCN1C(=O)OC(C)(C)C (configuration not stated)		Activity [7]: 46%
CCCCS(=O)(=O)N1CCc2cc(OCc3ccccc3)ccc2C1C(=O)NCCN(C(C)C)C(C)C (configuration not stated)		Activity [7]: 50%
CC(C)N(CCNC(=O)C1c2ccc(OCc3ccccc3)cc2CCN1C(=O)CCCc1ccccc1)C(C)C (configuration not stated)	13.1	
CCOc1ccccc1C(=O)N1CCc2cc(OCc3ccccc3)ccc2C1C(=O)NCCN(C(C)C)C(C)C (configuration not stated)		Activity [7]: 30%
CC(C)(N)CNC(=O)C1c2ccc(OCc3ccccc3)cc2CCN1C(=O)OC(C)(C)C (configuration not stated)		Activity [7]: 47%
CC(C)N(CCNC(=O)C1c2ccc(OCc3ccccc3)cc2CCN1C(=O)CCc1ccccc1)C(C)C (configuration not stated)	26.7	
CC(C)N(CCNC(=O)C1c2ccc(OCc3ccccc3)cc2CCN1C(=O)OC1CCCCC1)C(C)C (configuration not stated)	4.9	
CC(C)N(CCNC(=O)C1c2ccc(Oc3cccc(F)c3)cc2CCN1C(=O)OC(C)(C)C)C(C)C (configuration not stated)	4.3	
CC(C)N(CCNC(=O)C1c2ccc(OCc3ccccc3)cc2CCN1C(=O)C(O)c1ccccc1)C(C)C (configuration not stated)	39	
CC(=O)Nc1cccc(Oc2ccc3c(c2)CCN(C(=O)OC(C)(C)C)C3C(=O)NCCN(C(C)C)C(C)C)c1 (configuration not stated)	12	
CC(C)(CN)CNC(=O)C1c2ccc(OCc3ccccc3)cc2CCN1C(=O)OC(C)(C)C (configuration not stated)	257	
CC(C)N(CCNC(=O)C1c2ccc(OCc3ccccc3)cc2CCN1S(C)(=O)=O)C(C)C (configuration not stated)		Activity [7]: 47%

Continued, in another order:

EC50 [1] [nM]	Structure (SMILES)	further results
17.8	CC(C)N(CCNC(=O)C1c2ccc(OCc3ccccc3)cc2CCN1C(=O)c1ccccc1F)C(C)C (configuration not stated)	
257	CC(=O)N1CCc2cc(OCc3ccccc3)ccc2C1C(=O)NCCN(C(C)C)C(C)C (configuration not stated)	
1.5	COC(=O)C(C)(C)OC(=O)N1CCc2cc(OCc3ccccc3)ccc2C1C(=O)NCCN(C(C)C)C(C)C (configuration not stated)	EC50 [2]: 1.5 nM; Increase (Rattus norvegicus [3]): 746%; Responder (Rattus norvegicus [4]): 5 rats
0.49	CC(C)N(CCNC(=O)C1c2ccc(Oc3ccccc3)cc2CCN1C(=O)OC(C)(C)C)C(C)C (stereo in doubt; 12a)	
0.46	CC(C)N(CCNC(=O)C1c2ccc(Oc3ccccc3)cc2CCN1C(=O)OC(C)(C)C)C(C)C (single isomer, unassigned; form 2)	Increase (Rattus norvegicus [3]): 1283%; EC50 [5]: 0.46 nM; Responder (Rattus norvegicus [6]): 5 rats
190	CC(C)N(CCNC(=O)C1c2ccc(OCc3ccccc3)cc2CCN1C(=O)N(C)C)C(C)C (configuration not stated)	
3.4	CCCOC(=O)N1CCc2cc(OCc3ccccc3)ccc2C1C(=O)NCCN(C(C)C)C(C)C (configuration not stated)	
7.6	CC(C)N(CCNC(=O)C1c2ccc(Oc3ccccc3)cc2CCN1C(=O)OC(C)(C)C)C(C)C (single isomer, unassigned; form 1)	
3.4	CC(C(=O)N1CCc2cc(OCc3ccccc3)ccc2C1C(=O)NCCN(C(C)C)C(C)C)c1ccccc1 (configuration not stated)	
14.4	CC(C)N(CCNC(=O)C1c2ccc(OCc3ccccc3)cc2CCN1C(=O)NC(C)(C)C)C(C)C (configuration not stated)	
0.85	CC(C)N(CCNC(=O)C1c2ccc(OCc3ccccc3)cc2CCN1C(=O)OC(C)(C)C(=O)N(C)C)C(C)C (configuration not stated)	
9.8	CC(C)N(CCNC(=O)C1c2ccc(OCc3ccccc3)cc2CCN1C(=O)OC(C)(C)C#N)C(C)C (configuration not stated)	
20.9	CC(C)N(CCNC(=O)C1c2ccc(OCc3ccccc3)cc2CCN1C(=O)CC(C)(C)C)C(C)C (configuration not stated)	
11.7	CC(C)N(CCNC(=O)C1c2ccc(OCc3ccccc3)cc2CCN1C(=O)OC(C)(C)C)C(C)C (configuration not stated)	
41	CC(C)N(C)CCNC(=O)C1c2ccc(OCc3ccccc3)cc2CCN1C(=O)OC(C)(C)C (configuration not stated)	
2	CC(=O)C(C)(C)OC(=O)N1CCc2cc(OCc3ccccc3)ccc2C1C(=O)NCCN(C(C)C)C(C)C (configuration not stated)	EC50 [2]: 2 nM; Increases (Rattus norvegicus [3]): 666%; Responder (Rattus norvegicus [4]): 5 rats
9	CC(C)N(CCNC(=O)C1c2ccc(OCc3ccccc3)cc2CCN1C(=O)Cc1ccccc1)C(C)C (configuration not stated)	
7.6	CC(C)N(CCNC(=O)C1c2ccc(OCc3ccccc3)cc2CCN1C(=O)c1ccccc1)C(C)C (configuration not stated)	
21	CC(C)N(CCNC(=O)C1c2ccc(OCc3ccccc3)cc2CCN1S(=O)(=O)N(C)C)C(C)C (configuration not stated)	
